Laboratory results taken from ChEMBL document CHEMBL1138845, “Design of non-nucleoside inhibitors of HIV-1 reverse transcriptase with improved drug resistance properties. 2” (J Med Chem, 2004).

What was measured:
HeLa [1] = test: Inhibitory concentration against human immunodeficiency virus type 1 (with K103N/G190A resistant mutation) was determined in HeLa-CD4 MAGI assay; format: functional, cell-based
In short: (§1)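 Tested against a panel of recombinant, isogenic HIV-1 viruses, wild type and NNRTI-resistant strains carrying engineered single or double RT mutations. The readout was IC50.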

HeLa [2] = test: Inhibitory concentration against human immunodeficiency virus type 1 (with K103N/V108I resistant mutation) was determined in HeLa-CD4 MAGI assay; format: functional, cell-based; in short: as §1
HeLa [3] = test: Inhibitory concentration against human immunodeficiency virus type 1 (with K103N/Y181C resistant mutation) was determined in HeLa-CD4 MAGI assay; format: functional, cell-based; in short: as §1
HeLa [4] = test: Inhibitory concentration against human immunodeficiency virus type 1 (with V106A/Y181C resistant mutation) was determined in HeLa-CD4 MAGI assay; format: functional, cell-based; in short: as §1
HeLa [5] = test: Inhibitory concentration against human immunodeficiency virus type 1 (with V108I/Y181C resistant mutation) was determined in HeLa-CD4 MAGI assay; format: functional, cell-based; in short: as §1
MT4 [6] = test: Ratio of cytotoxic concentration to that of inhibitory concentration as selectivity index was determined by MT-4 assay; format: functional, Homo sapiens
In short: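 Index is the IC50 in uninfected MT4 cells divided by the antiviral IC50 in MT4 cells infected with wild-type HIV-1 or the nevirapine-resistant strain carrying RT mutation Y181C.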

MT4 [7] = test: Inhibitory concentration against wild type human immunodeficiency virus type 1 was determined by MT-4 assay; format: functional, cell-based
[8] = system: Human immunodeficiency virus 1; test: Inhibitory concentration against wild type human immunodeficiency virus type 1 was determined by recombinant virus assay; format: functional, organism-based
In short: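 Isogenic recombinant HIV-1 carrying wild-type RT, tested in parallel with a panel of NNRTI-resistant RT mutants built on the same background; activity reported as IC50.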

MT4 [9] = test: Inhibitory concentration against nevirapine resistant strain (with Y181C mutation in HIV-1 RT gene) of human immunodeficiency virus type 1 was determined by MT-4 assay; format: functional, cell-based
HeLa [10] = test: Inhibitory concentration against human immunodeficiency virus type 1 (with G190A resistant mutation) was determined in HeLa-CD4 MAGI assay; format: functional, cell-based; in short: as §1
HeLa [11] = test: Inhibitory concentration against human immunodeficiency virus type 1 (with K103N resistant mutation) was determined in HeLa-CD4 MAGI assay; format: functional, cell-based; in short: as §1
HeLa [12] = test: Inhibitory concentration against human immunodeficiency virus type 1 (with V106A resistant mutation) was determined in HeLa-CD4 MAGI assay; format: functional, cell-based; in short: as §1
HeLa [13] = test: Inhibitory concentration against human immunodeficiency virus type 1 (with V108I resistant mutation) was determined in HeLa-CD4 MAGI assay; format: functional, cell-based; in short: as §1
HeLa [14] = test: Inhibitory concentration against human immunodeficiency virus type 1 (with Y181C resistant mutation) was determined in HeLa-CD4 MAGI assay; format: functional, cell-based; in short: as §1
HeLa [15] = test: Inhibitory concentration against human immunodeficiency virus type 1 (with Y188C resistant mutation) was determined in HeLa-CD4 MAGI assay; format: functional, cell-based; in short: as §1

Row | SMILES | IC50 (HeLa [1]) [nM] | IC50 (HeLa [2]) [nM] | IC50 (HeLa [3]) [nM] | IC50 (HeLa [4]) [nM] | IC50 (HeLa [5]) [nM] | Ratio (MT4 [6]) | IC50 (MT4 [7]) [nM] | IC50 [8] [nM] | IC50 (MT4 [9]) [nM] | IC50 (HeLa [10]) [nM] | IC50 (HeLa [11]) [nM] | IC50 (HeLa [12]) [nM] | IC50 (HeLa [13]) [nM] | IC50 (HeLa [14]) [nM] | IC50 (HeLa [15]) [nM]
1 | CCCc1c(OC2CCCCC2)c2cc(Cl)ccc2[nH]c1=O | 1000 | ~2000 | > 2000 | 1100 | 900 | >5000 | 58 | 32 | 760 | 54 | > 2000 | 980 | 180 | 470 | 12
2 | CCCc1c(O)nc2ccc(OC(F)(F)F)cc2c1OC1CCCC1 | > 2000 | > 2000 | > 2000 | > 2000 | > 2000 | >40000 | 380 | 270 | 2500 | 47 | > 2000 | > 2000 | 300 | 990 | 360
3 | CC(C)Cc1c(O)nc2ccc(Cl)cc2c1OC1CCCC1 | > 2000 | > 2000 | > 2000 | > 2000 | 1100 | >40000 | 52 | 150 | 1600 | 42 | > 2000 | 1500 | 280 | 37 | 59
4 | CCCc1c(O)nc2ccc(F)cc2c1OC1CCCC1 | > 2000 | > 2000 | > 2000 | > 2000 | > 2000 | >40000 | 150 | 150 | 1300 | 370 | > 2000 | > 2000 | 350 | 1800 | 42
5 | CCCc1c(O)nc2ccc(Br)cc2c1OC1CCCC1 | > 2000 | > 2000 | > 2000 | > 2000 | 520 | >40000 | 120 | 49 | 1700 | 32 | > 2000 | 430 | 120 | > 2000 | 9
6 | CC(C)c1c(OC2CCCCC2)c2cc(Cl)ccc2[nH]c1=O | 190 | > 2000 | > 2000 | 430 | ~800 | >40000 | 23 | 38 | 360 | 27 | 170 | 1100 | 110 | 1400 | 12
7 | CCCc1c(O)nc2ccccc2c1OC1CCCC1 | > 2000 | > 2000 | > 2000 | > 2000 | > 2000 | >40000 | 380 | 350 | 3900 | 270 | > 2000 | > 2000 | 1220 | 630 | 180
8 | CCC(C)c1c(O)nc2ccc(Cl)cc2c1OC1CCCC1 (stereo not given) | > 2000 | > 2000 | > 2000 | ~2000 | > 2000 | >40000 | 9 | 9.3 | 290 | ~2000 | 970 | > 2000 | 1100 | 320 | 670
9 | CCCc1c(O)nc2ccc(Cl)cc2c1OC1CCCC1 | > 2000 | > 2000 | > 2000 | > 2000 | 670 | >40000 | 96 | 60 | 1700 | 25 | > 2000 | 270 | 200 | > 2000 | 31
